{"source": "ChEMBL document CHEMBL4145684", "about": "(J Med Chem, 2018)", "tested_on": "Rattus norvegicus", "assay": "Reduction in uterine wet weight in ethynyl estradiol-stimulated CD-IGS rat at 200 mg/kg, po dosed daily for 3 days by gavage followed 15 mins later by 0.1 mg/kg, po ethynyl estradiol and measured 24 hrs after last dose by immature rat uterine wet weight assay", "format": "functional", "summary_of_the_method": "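Female immature CD-IGS rats, 21 days old on arrival. Compound or vehicle was given orally by gavage once daily for 3 days, and oral ethynyl estradiol at 0.1 mg/kg followed each dose by 15 min. On day 4, 24 h after dosing, plasma was taken for PK, then the uterus was removed and weighed. % reduction = 100 × (VehicleEE − Cpd)/(VehicleEE − Vehicle).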"}
{"compound": "C[C@]12CC[C@@H]3c4ccc(O)cc4C[C@@H](CCCCCCCCC[S+]([O-])CCCC(F)(F)C(F)(F)F)[C@H]3[C@@H]1CC[C@@H]2O", "note": "(stereo partly specified) [FULVESTRANT]", "values": [{"measurement": "inhibition (INH)", "value": 110, "unit": "%"}]}
